Structures are written as SMILES.

These results are taken from ChEMBL document CHEMBL1149289, “Synthesis and antibacterial activity of new poly-S-lysine-porphyrin conjugates” (J Med Chem, 2004).

The test system of one data set is Escherichia coli. The data set can be described thus: Drug uptake per mg of protein in Escherichia coli O4 at 0.1 uM after 10 mins. As to conditions: in vivo. It counts as ADME, organism-based. The procedure, abridged: (§1)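 Washed stationary-phase bacteria in PBS (10^8 to 10^9 cells/mL; OD650 ca. 0.7) incubated 10 min in the dark at room temperature with photosensitizer. Cells were then centrifuged, supernatant removed, and pellet digested in 2% aqueous SDS. Porphyrin measured by spectrofluorimetry, cell protein by modified Lowry with BSA standard; uptake expressed as nmol photosensitizer per mg cell protein.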

For a further data set, the system named is Staphylococcus aureus. The data set can be described thus: Drug uptake per mg of protein in Staphylococcus aureus ATCC 25923 at 0.1 uM after 10 mins. As to conditions: in vivo. It counts as ADME, organism-based. The procedure, abridged: as §1

Take `O=C(O)c1ccc(-c2c3nc(c(-c4ccncc4)c4ccc([nH]4)c(-c4ccncc4)c4nc(c(-c5ccncc5)c5ccc2[nH]5)C=C4)C=C3)cc1` [PORPHIRIN]: the Drug uptake with Escherichia coli was 1.2 nmol/mg; in the data set on Staphylococcus aureus it was 1.54 nmol/mg.
